{"data": "Measurements of several laboratories", "CYP2B6": "Cytochrome P450 2B6 (CYP2B6, Homo sapiens, UniProt P20813)"}
{"Compound": "Cc1cc(S(=O)(=O)N[C@]2(C)C[C@@H](N3CCN(CC4CCN(c5ccc6c(c5F)n(C)c(=O)n6C5CCC(=O)NC5=O)CC4)CC3)C2)ccc1Nc1ncc(C(F)(F)F)c(N2CCC[C@](C)(O)C2)n1 (some centres unmarked)", "system": "rat, plasma", "conditions": "intravenous, 2 mg/kg", "measurement": "clearance", "value": "62 mL/min/kg"}
{"Compound": "CSc1ccccc1C(=O)NCCn1cc(C(=O)NCc2cccc(C)n2)c(=O)c2cc3c(cc21)OC(F)(F)O3", "tested on": "CYP2B6", "test": "enzyme activity, inhibitor", "system": "human, liver microsomes", "conditions": "20 min, without NADPH, with preincubation", "measurement": "IC50", "value": "> 100 µM"}
{"Compound": "CC(C)n1ncc2c(C(=O)NCC3(C)CNC3)cc(C3CC3)nc21", "tested on": "HeLa", "test": "cell growth or viability, neutral red", "conditions": "0.11 µM", "measurement": "viability", "value": "99.9%"}
{"Compound": "OCc1ccc(-c2nn(Cc3ccccc3)c3ccccc23)o1", "tested on": "CYP2B6", "test": "enzyme activity, inhibitor", "system": "human, liver microsomes", "measurement": "IC50", "value": "5.1 µM"}
{"Compound": "CNS(=O)(=O)c1ccc(Nc2ncc(C(F)(F)F)c(N3CCC(C)(O)CC3)n2)c(C)c1", "system": "rat, plasma", "conditions": "intravenous, 2 mg/kg", "measurement": "clearance", "value": "52 mL/min/kg"}
{"Compound": "c1ccc(Oc2ccc(Nc3ccc4ncc(OCC5CCNCC5)nc4c3)cc2)cc1", "tested on": "HeLa", "test": "cell growth or viability, XTT", "conditions": "7 days", "measurement": "EC50", "value": "20.9 µM"}
{"Compound": "Cc1cc(S(=O)(=O)NC2CC(N3CCN(CC4CCN(c5ccc(NC6CCC(=O)NC6=O)cc5C)CC4)CC3)C2)ccc1Nc1ncc(C(F)(F)F)c(N2CCC[C@](C)(O)C2)n1 (some centres unmarked)", "system": "rat, plasma", "conditions": "intravenous, 2 mg/kg", "measurement": "clearance", "value": "26 mL/min/kg"}
{"Compound": "c1ccc(COc2ccc(Nc3ccc4ncc(OCC5CCNCC5)nc4c3)cc2)cc1", "tested on": "HeLa", "test": "cell growth or viability, XTT", "conditions": "7 days", "measurement": "EC50", "value": "> 30 µM"}
{"Compound": "CC(C)[C@@H]1NC(=O)[C@@H](CCCCN)NC(=O)[C@H]([C@@H](C)O)NC(=O)[C@@H](CCCN)NC(=O)[C@H](Cc2ccccc2)NC(=O)[C@@H](Cc2ccccc2)NC1=O", "test": "haemolysis", "system": "human", "conditions": "100 µM", "measurement": "haemolysis", "value": "< 10%"}
{"Compound": "Cc1cc(S(=O)(=O)N[C@H]2CC[C@H](CN3CCN(c4ccc(C5CCC(=O)NC5=O)c(Cl)c4)CC3)CC2)ccc1Nc1ncc(C(F)(F)F)c(N2CCC[C@](C)(O)C2)n1 (some centres unmarked)", "system": "rat, plasma", "conditions": "intravenous, 2 mg/kg", "measurement": "clearance", "value": "15 mL/min/kg"}
{"Compound": "CCCCCCCCCCCCCCCCCC(=O)O", "tested on": "HeLa", "test": "cell growth or viability, MTT", "conditions": "48 h", "measurement": "CC50", "value": "90.6 µg/mL"}
{"Compound": "CSc1ccccc1C(=O)NCCn1cc(C(=O)NCc2cccc(C)n2)c(=O)c2cc3c(cc21)OCO3", "tested on": "CYP2B6", "test": "enzyme activity, inhibitor", "system": "human, liver microsomes", "conditions": "20 min, without NADPH, with preincubation", "measurement": "IC50", "value": "> 100 µM"}
{"Compound": "C[C@H]1Oc2cc(cnc2N)-c2c(nn(C)c2C#N)CN(C)C(=O)c2ccc(F)cc21", "system": "male Sprague-Dawley rat, plasma", "conditions": "oral, 5 mg/kg, single dose", "measurement": "CL/F", "value": "50 mL/min/kg"}
{"Compound": "CC(C)[C@@H]1NC(=O)[C@@H](CCCNC(=N)N)NC(=O)[C@H](C)NC(=O)[C@@H](CCCN)NC(=O)[C@H](Cc2ccccc2)NC(=O)[C@@H](Cc2ccccc2)NC1=O", "test": "haemolysis", "system": "human", "conditions": "100 µM", "measurement": "haemolysis", "value": "< 10%"}
